# ChEMBL document CHEMBL4689842, “EUbOPEN Chemogenomics Library wave 1” (2021)
# What was measured:
# Fibroblast = test: Incucyte cell viability with human fibroblast; format: toxicity, cell-based; conditions: 10 µM, compound concentration 10 uM; further: filed as whole numbers so only -1 and 0 and 1 occur
# U2OS = test: Multiplex assay against U2OS; format: toxicity, cell-based; conditions: human
# Summary of the method: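 Imaging took place on a CQ1 microscope at 37°C and 5% CO2 once compound had been added to live cells stained at seeding with Hoechst33342, BioTracker Green Microtubule Cytoskeleton Dye, MitoTracker Red and Annexin V Alexa Fluor 680. CellPathfinder machine-learning gating classed cells as Hoechst high-intensity objects or normal cells, classed normal cells as having healthy, pyknosed or fragmented nuclei, and classed pyknosed cells as mitotic or apoptotic. Tubulin, mitochondrial-mass and membrane-permeability phenotypes are per cents of the healthy-nucleus cells.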
# [1] = 12 h, 1 µM, compound concentration 1 uM, replicate 1
# [2] = 12 h, 1 µM, compound concentration 1 uM, replicate 2
# [3] = 12 h, 10 µM, compound concentration 10 uM, replicate 1
# [4] = 12 h, 10 µM, compound concentration 10 uM, replicate 2
# [5] = 24 h, 1 µM, compound concentration 1 uM, replicate 1
# [6] = 24 h, 1 µM, compound concentration 1 uM, replicate 2
# [7] = 24 h, 10 µM, compound concentration 10 uM, replicate 1
# [8] = 24 h, 10 µM, compound concentration 10 uM, replicate 2
# [9] = 48 h, 1 µM, compound concentration 1 uM, replicate 1
# [10] = 48 h, 1 µM, compound concentration 1 uM, replicate 2
# [11] = 48 h, 10 µM, compound concentration 10 uM, replicate 1
# [12] = 48 h, 10 µM, compound concentration 10 uM, replicate 2
smiles,measurement,setting,value
CC(=O)c1cc(-c2cc(C(=O)NC3CC3)ccc2C)c2ncccn12,Growth Rate,"Fibroblast; 0 h, replicate number 2, timepoint 0 hours",1
same,Growth Rate,"Fibroblast; 6 h, replicate number 1, timepoint 6 hours",0
same,Growth Rate,"Fibroblast; 12 h, replicate number 1, timepoint 12 hours",0
same,Growth Rate,"Fibroblast; 18 h, replicate number 1, timepoint 18 hours",0
same,Growth Rate,"Fibroblast; 24 h, replicate number 1, timepoint 24 hours",0
same,Population Apoptotic (%),U2OS; [1],42%
same,Population Fragmented Nuclei (%),U2OS; [1],6%
same,Population Healthy Nuclei (%),U2OS; [1],84%
same,Population Hoechst High Intensity Objects (%),U2OS; [1],5%
same,Population Membrane Permeable-Phenotype (%),U2OS; [1],9%
same,Population Mitochondria Different-Phenotype (%),U2OS; [1],8%
same,Population Mitotic Cells (%),U2OS; [1],57%
same,Population Normal (%),U2OS; [1],94%
same,Population Pyknosed Nuclei (%),U2OS; [1],8%
same,Population Tubulin-Different-Phenotype (%),U2OS; [1],14%
same,Total Cell Count,U2OS; [1],108
same,Population Apoptotic (%),U2OS; [2],66%
same,Population Fragmented Nuclei (%),U2OS; [2],8%
same,Population Healthy Nuclei (%),U2OS; [2],85%
same,Population Hoechst High Intensity Objects (%),U2OS; [2],7%
same,Population Membrane Permeable-Phenotype (%),U2OS; [2],2%
same,Population Mitochondria Different-Phenotype (%),U2OS; [2],7%
same,Population Mitotic Cells (%),U2OS; [2],33%
same,Population Normal (%),U2OS; [2],92%
same,Population Pyknosed Nuclei (%),U2OS; [2],6%
same,Population Tubulin-Different-Phenotype (%),U2OS; [2],19%
same,Total Cell Count,U2OS; [2],73
same,Population Apoptotic (%),U2OS; [3],43%
same,Population Fragmented Nuclei (%),U2OS; [3],7%
same,Population Healthy Nuclei (%),U2OS; [3],79%
same,Population Hoechst High Intensity Objects (%),U2OS; [3],6%
same,Population Membrane Permeable-Phenotype (%),U2OS; [3],6%
same,Population Mitochondria Different-Phenotype (%),U2OS; [3],9%
same,Population Mitotic Cells (%),U2OS; [3],56%
same,Population Normal (%),U2OS; [3],93%
same,Population Pyknosed Nuclei (%),U2OS; [3],12%
same,Population Tubulin-Different-Phenotype (%),U2OS; [3],16%
same,Total Cell Count,U2OS; [3],169
same,Population Apoptotic (%),U2OS; [4],60%
same,Population Fragmented Nuclei (%),U2OS; [4],11%
same,Population Healthy Nuclei (%),U2OS; [4],84%
same,Population Hoechst High Intensity Objects (%),U2OS; [4],4%
same,Population Membrane Permeable-Phenotype (%),U2OS; [4],3%
same,Population Mitochondria Different-Phenotype (%),U2OS; [4],8%
same,Population Mitotic Cells (%),U2OS; [4],40%
same,Population Normal (%),U2OS; [4],95%
same,Population Pyknosed Nuclei (%),U2OS; [4],5%
same,Population Tubulin-Different-Phenotype (%),U2OS; [4],17%
same,Total Cell Count,U2OS; [4],52
same,Population Apoptotic (%),U2OS; [5],43%
same,Population Fragmented Nuclei (%),U2OS; [5],4%
same,Population Healthy Nuclei (%),U2OS; [5],89%
same,Population Hoechst High Intensity Objects (%),U2OS; [5],4%
same,Population Membrane Permeable-Phenotype (%),U2OS; [5],6%
same,Population Mitochondria Different-Phenotype (%),U2OS; [5],5%
same,Population Mitotic Cells (%),U2OS; [5],56%
same,Population Normal (%),U2OS; [5],96%
same,Population Pyknosed Nuclei (%),U2OS; [5],6%
same,Population Tubulin-Different-Phenotype (%),U2OS; [5],17%
same,Total Cell Count,U2OS; [5],111
same,Population Apoptotic (%),U2OS; [6],0%
same,Population Fragmented Nuclei (%),U2OS; [6],3%
same,Population Healthy Nuclei (%),U2OS; [6],91%
same,Population Membrane Permeable-Phenotype (%),U2OS; [6],3%
same,Population Mitochondria Different-Phenotype (%),U2OS; [6],9%
same,Population Mitotic Cells (%),U2OS; [6],100%
same,Population Normal (%),U2OS; [6],95%
same,Population Pyknosed Nuclei (%),U2OS; [6],5%
same,Population Tubulin-Different-Phenotype (%),U2OS; [6],12%
same,Total Cell Count,U2OS; [6],70
same,Population Apoptotic (%),U2OS; [7],25%
same,Population Fragmented Nuclei (%),U2OS; [7],15%
same,Population Healthy Nuclei (%),U2OS; [7],66%
same,Population Hoechst High Intensity Objects (%),U2OS; [7],2%
same,Population Membrane Permeable-Phenotype (%),U2OS; [7],10%
same,Population Mitochondria Different-Phenotype (%),U2OS; [7],5%
same,Population Mitotic Cells (%),U2OS; [7],75%
same,Population Normal (%),U2OS; [7],97%
same,Population Pyknosed Nuclei (%),U2OS; [7],18%
same,Population Tubulin-Different-Phenotype (%),U2OS; [7],17%
same,Total Cell Count,U2OS; [7],250
same,Population Apoptotic (%),U2OS; [8],48%
same,Population Fragmented Nuclei (%),U2OS; [8],11%
same,Population Healthy Nuclei (%),U2OS; [8],63%
same,Population Membrane Permeable-Phenotype (%),U2OS; [8],8%
same,Population Mitochondria Different-Phenotype (%),U2OS; [8],12%
same,Population Mitotic Cells (%),U2OS; [8],51%
same,Population Pyknosed Nuclei (%),U2OS; [8],24%
same,Population Tubulin-Different-Phenotype (%),U2OS; [8],18%
same,Total Cell Count,U2OS; [8],62
same,Population Apoptotic (%),U2OS; [9],47%
same,Population Fragmented Nuclei (%),U2OS; [9],3%
same,Population Healthy Nuclei (%),U2OS; [9],91%
same,Population Hoechst High Intensity Objects (%),U2OS; [9],2%
same,Population Membrane Permeable-Phenotype (%),U2OS; [9],3%
same,Population Mitochondria Different-Phenotype (%),U2OS; [9],9%
same,Population Mitotic Cells (%),U2OS; [9],52%
same,Population Normal (%),U2OS; [9],97%
same,Population Pyknosed Nuclei (%),U2OS; [9],5%
same,Population Tubulin-Different-Phenotype (%),U2OS; [9],21%
same,Total Cell Count,U2OS; [9],106
same,Population Apoptotic (%),U2OS; [10],16%
same,Population Fragmented Nuclei (%),U2OS; [10],2%
same,Population Hoechst High Intensity Objects (%),U2OS; [10],3%
same,Population Membrane Permeable-Phenotype (%),U2OS; [10],2%
same,Population Mitochondria Different-Phenotype (%),U2OS; [10],20%
same,Population Mitotic Cells (%),U2OS; [10],83%
same,Population Normal (%),U2OS; [10],96%
same,Population Pyknosed Nuclei (%),U2OS; [10],6%
same,Population Tubulin-Different-Phenotype (%),U2OS; [10],23%
same,Total Cell Count,U2OS; [10],67
same,Population Apoptotic (%),U2OS; [11],70%
same,Population Fragmented Nuclei (%),U2OS; [11],16%
same,Population Healthy Nuclei (%),U2OS; [11],60%
same,Population Hoechst High Intensity Objects (%),U2OS; [11],7%
same,Population Membrane Permeable-Phenotype (%),U2OS; [11],10%
same,Population Mitochondria Different-Phenotype (%),U2OS; [11],6%
same,Population Mitotic Cells (%),U2OS; [11],30%
same,Population Normal (%),U2OS; [11],92%
same,Population Pyknosed Nuclei (%),U2OS; [11],22%
same,Population Tubulin-Different-Phenotype (%),U2OS; [11],16%
same,Total Cell Count,U2OS; [11],381
same,Population Apoptotic (%),U2OS; [12],87%
same,Population Fragmented Nuclei (%),U2OS; [12],14%
same,Population Healthy Nuclei (%),U2OS; [12],73%
same,Population Hoechst High Intensity Objects (%),U2OS; [12],4%
same,Population Membrane Permeable-Phenotype (%),U2OS; [12],31%
same,Population Mitochondria Different-Phenotype (%),U2OS; [12],29%
same,Population Mitotic Cells (%),U2OS; [12],12%
same,Population Normal (%),U2OS; [12],95%
same,Population Pyknosed Nuclei (%),U2OS; [12],11%
same,Population Tubulin-Different-Phenotype (%),U2OS; [12],35%
same,Total Cell Count,U2OS; [12],93
